Converted amounts (≈) assume the structure as drawn.
Columns and labels:
Type in all cases: functional
Candida albicans [1] = test: Synergistic antifungal activity against fluconazole-resistant Candida albicans 28A after 48 hrs in presence of fluconazole by broth microdilution checkerboard method
Procedure, shortened: (§1)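 Checkerboard dose-response matrix on strain 28A with gradients of fluconazole and the test compound in RPMI 1640, read after 48 h at 35 °C. MIC80 is taken alone and in combination, and FICI is calculated. Synergy is FICI ≤0.5, indifference >0.5-4, and antagonism >4.0.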

Candida albicans [2] = test: Potentiation of fluconazole-induced antifungal activity against fluconazole-resistant Candida albicans 28A assessed as fluconazole MIC80 after 48 hrs by broth microdilution checkerboard method; procedure, shortened: as §1
Candida albicans [3] = test: Antifungal activity against fluconazole-resistant Candida albicans 28A after 48 hrs by broth microdilution method
Procedure, shortened: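 Clinical fluconazole-resistant isolates tested in broth microdilution with the compound alone. The endpoint is MIC80, the lowest concentration giving 80% growth inhibition, in µg/mL.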

Candida albicans [4] = test: Potentiation of fluconazole-induced antifungal activity against fluconazole-resistant Candida albicans 28A after 48 hrs by broth microdilution checkerboard method; procedure, shortened: as §1
Candida albicans [5] = test: Antifungal activity against CDR1 and CDR2 efflux pump deficient Candida albicans DSY654 after 48 hrs by broth microdilution method; conditions: DSY654, 48 h
Procedure, shortened: (§2)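 MIC80 read by broth microdilution, with fluconazole as the positive antifungal agent. Values are reported in µg/mL as means of three independent experiments. Strains: wild-type SC5314 and DSY654, which lacks the Cdr1 and Cdr2 efflux pumps.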

Candida albicans [6] = test: Antifungal activity against Candida albicans SC5314 after 48 hrs by broth microdilution method; conditions: SC5314, 48 h; procedure, shortened: as §2

Structure (SMILES): COc1cc(O)c(-c2cc(-c3ccccc3)[nH]n2)c(OC)c1OC
- MIC80 (Candida albicans [1]): 16 µg/mL
- MIC80 (Candida albicans [2]): 2 µg/mL
- MIC80 (Candida albicans [3]): 64 µg/mL (≈ 196 µM)
- fractional inhibitory concentration index (FICI) (Candida albicans [4]): 0.266
- MIC80 (Candida albicans [5]): 2 µg/mL (≈ 6.13 µM)
- MIC80 (Candida albicans [6]): 64 µg/mL (≈ 196 µM)

Structure (SMILES): CCn1cc(-c2ccc(O)cc2)c(-c2ccc(O)c(C3OC(CO)C(O)C(O)C3O)c2O)n1 (stereo not given)
- MIC80 (Candida albicans [1]): > 128 µg/mL
- MIC80 (Candida albicans [2]): > 128 µg/mL
- MIC80 (Candida albicans [3]): > 128 µg/mL
- fractional inhibitory concentration index (FICI) (Candida albicans [4]): 2
- MIC80 (Candida albicans [5]): > 128 µg/mL
- MIC80 (Candida albicans [6]): > 128 µg/mL

Structure (SMILES): Oc1ccc(-c2cnn(-c3ccccc3)c2-c2ccc(O)cc2O)cc1
- MIC80 (Candida albicans [1]): > 128 µg/mL
- MIC80 (Candida albicans [2]): > 128 µg/mL
- MIC80 (Candida albicans [3]): > 128 µg/mL
- fractional inhibitory concentration index (FICI) (Candida albicans [4]): 2
- MIC80 (Candida albicans [5]): > 128 µg/mL
- MIC80 (Candida albicans [6]): > 128 µg/mL

Structure (SMILES): COc1ccc(-c2cn[nH]c2-c2c(O)cc(OC)cc2OC)cc1
- MIC80 (Candida albicans [1]): > 128 µg/mL
- MIC80 (Candida albicans [2]): > 128 µg/mL
- MIC80 (Candida albicans [3]): > 128 µg/mL
- fractional inhibitory concentration index (FICI) (Candida albicans [4]): 2
- MIC80 (Candida albicans [5]): > 128 µg/mL
- MIC80 (Candida albicans [6]): > 128 µg/mL

Structure (SMILES): COc1ccc(-c2cnn(-c3ccc(OC)cc3)c2-c2ccc(O)cc2O)cc1
- MIC80 (Candida albicans [1]): > 128 µg/mL
- MIC80 (Candida albicans [2]): > 128 µg/mL
- MIC80 (Candida albicans [3]): > 128 µg/mL
- fractional inhibitory concentration index (FICI) (Candida albicans [4]): 2
- MIC80 (Candida albicans [5]): > 128 µg/mL
- MIC80 (Candida albicans [6]): > 128 µg/mL

Structure (SMILES): COc1ccc(-c2cc(-c3ccccc3)[nH]n2)c(O)c1OC
- MIC80 (Candida albicans [1]): > 128 µg/mL
- MIC80 (Candida albicans [2]): > 128 µg/mL
- MIC80 (Candida albicans [3]): > 128 µg/mL
- fractional inhibitory concentration index (FICI) (Candida albicans [4]): 2
- MIC80 (Candida albicans [5]): > 128 µg/mL
- MIC80 (Candida albicans [6]): > 128 µg/mL

Structure (SMILES): COc1ccc(-c2cn(CCO)nc2-c2ccc(O)cc2O)cc1
- MIC80 (Candida albicans [1]): > 128 µg/mL
- MIC80 (Candida albicans [2]): > 128 µg/mL
- MIC80 (Candida albicans [3]): > 128 µg/mL
- fractional inhibitory concentration index (FICI) (Candida albicans [4]): 2
- MIC80 (Candida albicans [5]): > 128 µg/mL
- MIC80 (Candida albicans [6]): > 128 µg/mL

Structure (SMILES): CCn1ncc(-c2ccc(O)cc2)c1-c1ccc(O)c(C2OC(CO)C(O)C(O)C2O)c1O (stereo not given)
- MIC80 (Candida albicans [1]): > 128 µg/mL
- MIC80 (Candida albicans [2]): > 128 µg/mL
- MIC80 (Candida albicans [3]): > 128 µg/mL
- fractional inhibitory concentration index (FICI) (Candida albicans [4]): 2
- MIC80 (Candida albicans [5]): > 128 µg/mL
- MIC80 (Candida albicans [6]): > 128 µg/mL

Structure (SMILES): COc1cc(O)c(-c2cc(-c3ccccc3)n(CCO)n2)c(OC)c1
- MIC80 (Candida albicans [1]): 32 µg/mL
- MIC80 (Candida albicans [2]): 2 µg/mL
- MIC80 (Candida albicans [3]): > 128 µg/mL
- fractional inhibitory concentration index (FICI) (Candida albicans [4]): 0.266
- MIC80 (Candida albicans [5]): 4 µg/mL (≈ 11.8 µM)
- MIC80 (Candida albicans [6]): > 128 µg/mL

Structure (SMILES): OCC1OC(c2c(O)ccc(-c3n[nH]cc3-c3ccc(O)cc3)c2O)C(O)C(O)C1O (stereo not given)
- MIC80 (Candida albicans [1]): > 128 µg/mL
- MIC80 (Candida albicans [2]): > 128 µg/mL
- MIC80 (Candida albicans [3]): > 128 µg/mL
- fractional inhibitory concentration index (FICI) (Candida albicans [4]): 2
- MIC80 (Candida albicans [5]): 16 µg/mL (≈ 37.2 µM)
- MIC80 (Candida albicans [6]): > 128 µg/mL

Structure (SMILES): COc1ccc(-c2cnn(-c3ccccc3)c2-c2ccc(O)cc2O)cc1
- MIC80 (Candida albicans [1]): 16 µg/mL
- MIC80 (Candida albicans [2]): 2 µg/mL
- MIC80 (Candida albicans [3]): > 128 µg/mL
- fractional inhibitory concentration index (FICI) (Candida albicans [4]): 0.141
- MIC80 (Candida albicans [5]): > 128 µg/mL
- MIC80 (Candida albicans [6]): > 128 µg/mL

Structure (SMILES): COc1ccc(-c2cc(-c3ccccc3)nn2CCO)c(O)c1OC
- MIC80 (Candida albicans [1]): > 128 µg/mL
- MIC80 (Candida albicans [2]): > 128 µg/mL
- MIC80 (Candida albicans [3]): > 128 µg/mL
- fractional inhibitory concentration index (FICI) (Candida albicans [4]): 2
- MIC80 (Candida albicans [5]): > 128 µg/mL
- MIC80 (Candida albicans [6]): > 128 µg/mL

Structure (SMILES): COc1ccc(-c2cn[nH]c2-c2c(O)cc(O)cc2O)cc1
- MIC80 (Candida albicans [1]): > 128 µg/mL
- MIC80 (Candida albicans [2]): > 128 µg/mL
- MIC80 (Candida albicans [3]): > 128 µg/mL
- fractional inhibitory concentration index (FICI) (Candida albicans [4]): 2
- MIC80 (Candida albicans [5]): > 128 µg/mL
- MIC80 (Candida albicans [6]): > 128 µg/mL

Structure (SMILES): Oc1ccccc1C1=NCCNC(c2ccccc2)=C1
- MIC80 (Candida albicans [1]): > 128 µg/mL
- MIC80 (Candida albicans [2]): > 128 µg/mL
- MIC80 (Candida albicans [3]): > 128 µg/mL
- fractional inhibitory concentration index (FICI) (Candida albicans [4]): 2
- MIC80 (Candida albicans [5]): > 128 µg/mL
- MIC80 (Candida albicans [6]): > 128 µg/mL

Structure (SMILES): OCCn1nc(-c2ccccc2)cc1-c1ccccc1O
- MIC80 (Candida albicans [1]): > 128 µg/mL
- MIC80 (Candida albicans [2]): > 128 µg/mL
- MIC80 (Candida albicans [3]): > 128 µg/mL
- fractional inhibitory concentration index (FICI) (Candida albicans [4]): 2
- MIC80 (Candida albicans [5]): 8 µg/mL (≈ 28.5 µM)
- MIC80 (Candida albicans [6]): > 128 µg/mL

Structure (SMILES): COc1ccc(C2=CC(c3c(O)cc(OC)cc3OC)=NCCN2)cc1
- MIC80 (Candida albicans [1]): > 128 µg/mL
- MIC80 (Candida albicans [2]): > 128 µg/mL
- MIC80 (Candida albicans [3]): > 128 µg/mL
- fractional inhibitory concentration index (FICI) (Candida albicans [4]): 2
- MIC80 (Candida albicans [5]): 16 µg/mL (≈ 45.1 µM)
- MIC80 (Candida albicans [6]): > 128 µg/mL

Structure (SMILES): Oc1ccc(-c2cc(-c3c(O)cc(O)cc3O)[nH]n2)cc1
- MIC80 (Candida albicans [1]): 1 µg/mL
- MIC80 (Candida albicans [2]): 0.5 µg/mL
- MIC80 (Candida albicans [3]): > 128 µg/mL
- fractional inhibitory concentration index (FICI) (Candida albicans [4]): 0.012
- MIC80 (Candida albicans [5]): > 128 µg/mL
- MIC80 (Candida albicans [6]): > 128 µg/mL

Structure (SMILES): OCCn1ncc(-c2ccc(O)cc2)c1-c1ccc(O)c(C2OC(CO)C(O)C(O)C2O)c1O (stereo not given)
- MIC80 (Candida albicans [1]): > 128 µg/mL
- MIC80 (Candida albicans [2]): > 128 µg/mL
- MIC80 (Candida albicans [3]): > 128 µg/mL
- fractional inhibitory concentration index (FICI) (Candida albicans [4]): 2
- MIC80 (Candida albicans [5]): > 128 µg/mL
- MIC80 (Candida albicans [6]): > 128 µg/mL

Structure (SMILES): COc1cc(O)c(-c2cc(-c3ccccc3)nn2-c2ccccc2)c(OC)c1OC
- MIC80 (Candida albicans [1]): > 128 µg/mL
- MIC80 (Candida albicans [2]): > 128 µg/mL
- MIC80 (Candida albicans [3]): > 128 µg/mL
- fractional inhibitory concentration index (FICI) (Candida albicans [4]): 2
- MIC80 (Candida albicans [5]): > 128 µg/mL
- MIC80 (Candida albicans [6]): > 128 µg/mL

Structure (SMILES): COc1cc(O)c(C2=NCCNC(c3ccccc3)=C2)c(OC)c1
- MIC80 (Candida albicans [1]): 32 µg/mL
- MIC80 (Candida albicans [2]): 2 µg/mL
- MIC80 (Candida albicans [3]): 128 µg/mL (≈ 395 µM)
- fractional inhibitory concentration index (FICI) (Candida albicans [4]): 0.266
- MIC80 (Candida albicans [5]): 8 µg/mL (≈ 24.7 µM)
- MIC80 (Candida albicans [6]): 128 µg/mL (≈ 395 µM)

— ChEMBL document CHEMBL4219194, “Diversity-oriented synthesis of pyrazoles derivatives from flavones and isoflavones leads to the discovery of promising reversal agents of fluconazole resistance in Candida albicans” (2018)
